Assay outcomes from PubChem BioAssay.
T cruzi repl – inhibitors of intracellular T. cruzi growth, primary screen, luminescence, NIH3T3 host cells; T. cruzi beta-gal in NIH3T3, 90 h; inhibition, % (no concentration beside the values); 300,000 compounds, 1.4% hits;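 active = mean inhibition across valid replicates above about 55%, limit read from the data; inconclusive = mean below that limit but half or more replicates reach it; inactive = mean below it, under half of replicates reach it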;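 note: signal also drops with host cell toxicity which is not excluded here; 0% = plate median of DMSO wells and 100% = zero luminescence signal; higher percent means less beta-gal luminescence so fewer parasites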
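Read-out: Parasite load inhibition, % | Test system: Mouse NIH/3T3 fibroblasts infected with β-gal-expressing T. cruzi Tulahuen C4 | Amount: 5,000 cells/well | Medium: DMEM, 2% fetal bovine serum | Signal: GalScreen β-gal luminescence, detergent lysis, 60 min | Timing: 3 h attach, ≥90 h co-culture | Also added: Tulahuen C4 trypomastigotes, 5000/well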
NALP1 yeast inh – NALP1 inflammasome inhibitors in reconstituted yeast, colorimetric, S. cerevisiae, triplicate retest. inhibition, % at 10 µM. 280,000 compounds, 0.61% hits. S. cerevisiae NALP1/ASC/caspase-1 growth, X-gal OD620, 72 h; in the data active = inhibition mostly above about 24%, no sharp cut-off; inactive = mostly below about 32%
NLRP3 yeast inh – NALP3 inflammasome inhibitors in reconstituted yeast, primary screen, luminescence, uHTS | Yeast reconstituted NLRP3/ASC/caspase-1, beta-gal luminescence, 24 h | inhibition, % at 10 µM | 330,000 compounds, 0.39% hits;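 active = inhibition of 50% or more; inactive = inhibition below 50%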;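 note: plate controls were induced DMSO wells for no effect and uninduced yeast grown without galactose for full effect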
PolyA inhibitor – polyadenylation inhibitors in yeast reporter cells, primary screen, luminescence, S. cerevisiae | 300,000 compounds, 0.02% hits | S. cerevisiae SKY197-pL101 polyadenylation reporter, beta-gal luminescence; efflux-impaired pdr1/pdr3 knockout yeast; score 100 = 6 SD above DMSO | activity score, % at 12 µM;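 active = lowest replicate activity score at least 50, where 100 means six control SD above control mean; inconclusive = lowest score under 50 but half or more replicates reach 50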;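 note: yeast exposed to compound for 9 h at 30 °C; higher score means more reporter readthrough which indicates perturbed polyadenylation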
Calb FLC – C. albicans growth inhibition with fluconazole, primary screen, CaCi-2 strain, Alamar Blue fluorescence; C. albicans CaCi-2 + fluconazole, 48 h; growth inhibition, % (concentration not given with the values); 300,000 compounds, 0.57% hits;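 active = growth inhibition above about 58% in most replicates, limit read from the data, passing the limit was not always enough; inconclusive = exactly half the replicates above a set limit; inactive = most replicates below a set limit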;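 note: all wells also contain fluconazole at 8 µg/ml as a sub-toxic cotreatment; 0% = median of DMSO wells and 100% = median of geldanamycin control wells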
L major viab – Leishmania major promastigote growth inhibition, primary screen; Leishmania major promastigotes, resazurin fluorescence viability; inhibition, % at 10 µM; 200,000 compounds, 9% hits; AID 1063, 2008; in the data active = inhibition above about 50%;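 note: promastigotes grown with compound for 44 hours at 28 °C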
Lmaj promast 1uM – Leishmania major promastigote growth inhibition, confirmation, 1 µM repeat of primary hits; shares compounds with L major viab; L. major promastigote growth, resazurin fluorescence, 48 h; inhibition, % at 1 µM; 1,100 compounds, 13% hits; AID 1258, 2008;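 active = inhibition above about 50% in both repeat tests, limit read from the data; inconclusive = one repeat under the set limit, the other over it; inactive = both repeats under the set limit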
The depositor's hits bear a star; u = inconclusive; x = no result given. This is one part of a sample in which hits are shown more often than they occur.

SMILES	T cruzi repl	NALP1 yeast inh	NLRP3 yeast inh	PolyA inhibitor	Calb FLC	L major viab	Lmaj promast 1uM
Cc1cccc2sc(NC(=O)c3cccc(S(=O)(=O)N4CCc5ccccc54)c3)nc12	34	46	-11	-2	-1	96*	-3
CCOC(=O)N1CCN(C(=O)c2ccc3nc(N4CCCCC4)sc3c2)CC1	3	-13	13	-1	-2	3	x
OC(COCC1COc2ccccc2O1)CN1CCc2ccccc2C1 (stereo unspecified)	9	6	21	-12	-14	99*	2
CC(=O)O[C@]1(C(C)=O)CC[C@H]2[C@@H]3C[C@H](C)C4=CC(=O)CC[C@]4(C)[C@H]3CC[C@@]21C	19	19	10	15	x	76*	-2
O=C(NCCc1c[nH]c2ccccc12)/C(=C\c1cccnc1)NC(=O)c1ccco1	-9	33	4	19	11	61*	-2
O=C(CC(Cc1ccccc1)C(=O)O)Nc1cccc(C(F)(F)F)c1 (stereo unspecified)	-8	8	-1	18	-8	x	x
CC1Cc2cc(S(=O)(=O)N3CCC(C(=O)Nc4ccccn4)CC3)ccc2N1C(=O)C1CCC1 (stereo unspecified)	-9	6	4	-22	-9	x	x
COc1ccc(CSc2nnnn2-c2ccccc2)cc1	18	-1	10	-2	22	100*	-22
C=CCc1ccc(OCCCCCN2CCOCC2)c(OC)c1	16	4	26	-27	-1	100*	58*
CCCc1nn2c(=O)cc(CSCC(=O)Nc3ccc(OC)cc3)nc2s1	-5	19	4	-7	14	x	x
COc1ccc2c(Cl)c(C(=O)N/N=C/c3ccc4c(c3)OCO4)sc2c1	9	4	12	-5	-1	97*	x
CC1(C)NC(=O)N(CCOCCOc2ccccc2-c2ccccc2)C1=O	-9	10	6	-23	-6	-1	x
CCC(CC)C(=O)c1c[nH]c(C(=O)OC)c1	-11	10	-4	-15	2	1	x
CC(C)(C)C(=O)[C@@H]1[C@@H]2C(=O)N(Cc3ccccc3)C(=O)[C@@H]2[C@H]2c3ccccc3C=CN12	x	-8	x	x	x	68*	-8
O=S(=O)(NC1=NCCC1)c1cccc(NS(=O)(=O)c2ccc(OC(F)(F)F)cc2)c1	-10	15	11	6	-13	54*	x
CCOC(=O)CC(NC(=O)c1cccc2c1C(=O)N(Cc1cccnc1)C2)c1ccc(OC(C)C)cc1 (stereo unspecified)	15	22	18	1	-8	40	x
COc1ccc(Cn2c(C)nc3ccc([N+](=O)[O-])cc3c2=O)cc1	39	12	26	-1	6	x	x
COC(=O)C1=C(N)N(c2ccc(F)cc2)C2=C(C(=O)CCC2)C1c1ccc2c(c1)OCO2 (stereo unspecified)	9	3	16	0	-1	72*	15
CCn1c(CNc2ccc(F)cc2)nnc1SCC(=O)Nc1ccc(OC)cc1OC	7	-22	18	22	-4	3	x
Cc1nc2ccccn2c(=O)c1CCN1CCC(C(=O)c2ccc(F)cc2)CC1	-13	26	12	-19	-6	97*	7
CCCCCCCC1CC(CSC(=N)N)OC1=O (stereo unspecified)	17	-4	24	10	13	100*	8
Cc1occc1-c1nnc(SCC(=O)N2CCN(c3ccccc3F)CC2)n1C	-2	38	7	20	-6	4	x
COc1ccc(S(=O)(=O)Nc2cc3c4c(c2)CCN4C(=O)CC3)cc1OC	-4	x	2	12	12	x	x
c1ccc(-c2nc(-c3cccs3)[nH]c2-c2ccccc2)cc1	26	8	-36	-30	3	53*	8
COC(=O)CN(c1nc(C)c(Br)c(OC)n1)S(=O)(=O)c1ccccc1	4	-7	1	4	2	x	x
SMILES	T cruzi repl	NALP1 yeast inh	NLRP3 yeast inh	PolyA inhibitor	Calb FLC	L major viab	Lmaj promast 1uM
CCOC(=O)c1ccc2c(c1)nc(C1CCN(S(=O)(=O)c3cccs3)CC1)n2CC	43	13	-7	7	15	100*	5
CCC/C(O)=C1\C(=O)CC(C)(C)CC1=Nc1ccc(OC)cc1	11	16	29	-5	11	x	x
COCCNC(=O)C(c1ccc(OC)cc1)N(CCOC)C(=O)CCC(=O)Nc1nccs1 (stereo unspecified)	-11	20	7	-5	-1	x	x
C=C(C)n1c(=O)n(Cc2ccccc2C)c2ccccc21	7	25	-13	7	10	x	x
COc1ccc(-c2csc(-c3ccccc3)n2)c(OC)c1	-9	9	15	-12	99*	-8	x
O=C(Cn1cnc2c(nnn2-c2ccccc2)c1=O)N1CCCc2ccccc21	-1	x	25	1	1	53*	-7
CCN(CC)S(=O)(=O)c1ccc2oc(C(=O)NCCN3CCOCC3)c(C)c2c1	-1	23	12	3	7	x	x
Fc1ccc(-c2cc(-c3nnc4n3CCCCC4)c3ccccc3n2)cc1	-2	18	8	5	u	52*	-12
C=CCNC(=O)C1CC1(c1cccc(C)c1)c1cccc(C)c1 (stereo unspecified)	4	x	30	-33	5	x	x
COC(=O)c1cc(C)nc(Sc2ccccc2N)n1	54	-8	16	-2	1	x	x
O=C(Cc1ccc(Cl)cc1)N/N=C1\CCCc2ccccc21	-26	-13	11	-6	-28	3	x
ClC(Br)=C(n1cnc2ccccc21)n1cnc2ccccc21	5	-3	-3	-2	-2	100*	-20
CN(C)S(=O)(=O)c1cccc(-n2sc3ccccc3c2=O)c1	x	-17	-10	x	x	55*	-4
Cc1cccc(CSc2cccc3cccnc23)c1	70*	-7	41	-36	-13	100*	-9
O=C(NCc1ccc(N2CCCC2=O)cc1)c1cn(CCc2ccccc2)nn1	-2	28	7	10	6	56*	19
Cc1ccc(Oc2cc(C)nc(-c3ccccc3O)n2)cc1	-6	20	20	5	2	10	x
Cc1ccc(S(=O)(=O)N2CCN(C(=O)CCc3c[nH]c4ccccc34)CC2)c(C)c1	x	x	3	x	x	x	x
COc1ccc(OC)c2[nH]c(=O)c(CCNC(=O)c3ccc(S(=O)(=O)N4CCCC4)cc3)cc12	8	9	3	-14	25	67*	-9
CCOc1ccc(CN2CCN(C3CCC3)CC2CCO)cc1 (stereo unspecified)	-2	16	16	-17	1	x	x
Cc1ccc(SCC(=O)Nc2ccc(N3CCN(C)CC3)c(F)c2)cc1	36	-7	7	10	-7	100*	2
CCOC(=O)C1=C(C)NC(=O)NC1c1ccc(Br)s1 (stereo unspecified)	6	19	-11	3	10	66*	-9
